Data: ChEMBL document CHEMBL2321720, “Development of triarylsulfonamides as novel anti-inflammatory agents” (Bioorg Med Chem Lett, 2013)
≈ marks a conversion by molar mass, not a printed value.

Experiments:
[1] = Thermodynamic aqueous solubility of the compound in fasted state simulated intestinal fluid after 24 hrs by HPLC analysis; format: physicochemical; conditions: read-out: Therm_solubility
How it was run: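 Solubility in FaSSIF. The sample was filtered and concentration measured by HPLC/UV.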

[2] = Tmax in rat at […], po; format: ADME, organism-based; set-up: dose 2.5 mg/kg, route oral; conditions: in vivo
[3] = AUC in rat at […], po; format: ADME, organism-based; set-up: dose 2.5 mg/kg, route oral; conditions: plasma
[4] = Apparent permeability from apical to basolateral side of human Caco2 cells; format: ADME, cell-based; conditions: Caco-2
[5] = Oral bioavailability in rat at […]; format: ADME, organism-based; conditions: in vivo
[6] = Apparent permeability from basolateral to apical side of human Caco2 cells; format: ADME, cell-based; conditions: Caco-2
[7] = Cmax in rat at […], po; format: ADME, organism-based; set-up: dose 2.5 mg/kg, route oral; conditions: in vivo

SMILES	solubility thermodynamic at 24 h [1] [µg/mL]	further results
Cc1ccc(-c2ccc(S(=O)(=O)Nc3cccc(CO)c3)cc2)cc1	21 (≈ 59.4 µM)	–
O=S(=O)(Nc1cccc(CO)c1Cl)c1ccc(-c2ccc(Br)cc2)cc1	14 (≈ 30.9 µM)	–
O=S(=O)(Nc1ccc(O)c(CO)c1)c1ccc(-c2ccc(Br)cc2)cc1	4 (≈ 9.21 µM)	–
O=S(=O)(Nc1cccc(CO)c1)c1ccc(-c2ccc(F)cc2)cc1Cl	25 (≈ 63.8 µM)	–
O=S(=O)(Nc1cccc(CO)c1)c1ccc(-c2ccc(F)cc2F)cc1	50 (≈ 133 µM)	–
O=S(=O)(Nc1cccc(CO)c1)c1ccc(-c2ccccc2)cc1	11 (≈ 32.4 µM)	–
O=S(=O)(Nc1cccc(CO)c1)c1ccc(-c2ccc(Cl)cc2F)cc1	73 (≈ 186 µM)	–
Cc1c(CO)cccc1NS(=O)(=O)c1ccc(-c2ccc(F)cc2)cc1	24 (≈ 64.6 µM)	–
O=S(=O)(Nc1cccc(CO)c1)c1ccc(-c2ccc(Cl)cc2Cl)cc1	40 (≈ 98 µM)	Tmax [2]: 50 min; AUC [3]: 110 ng·h/mL; Papp A→B [4]: 1.5 ×10⁻⁶ cm/s; bioavailability [5]: 8%; Papp B→A [6]: 5.5 ×10⁻⁶ cm/s; Cmax [7]: 30 ng/mL
Cc1c(CO)cccc1NS(=O)(=O)c1ccc(-c2ccc(Br)cc2)cc1	12 (≈ 27.8 µM)	–
O=S(=O)(Nc1cc(CO)ccc1Cl)c1ccc(-c2ccc(Br)cc2)cc1	11 (≈ 24.3 µM)	–
O=S(=O)(Nc1cc(CO)ccc1O)c1ccc(-c2ccc(F)cc2F)cc1	12 (≈ 30.7 µM)	–
O=S(=O)(Nc1ccc(CO)c(CO)c1)c1ccc(-c2ccc(F)cc2F)cc1	32 (≈ 78.9 µM)	–
O=S(=O)(Nc1cccc(CO)c1)c1ccc(-c2ccc(Br)cc2)cc1	22 (≈ 52.6 µM)	–
Cc1c(CO)cccc1NS(=O)(=O)c1ccc(-c2ccc(F)cc2F)cc1	43 (≈ 110 µM)	–
Cc1ccc(CO)cc1NS(=O)(=O)c1ccc(-c2ccc(Br)cc2)cc1	47 (≈ 109 µM)	–
O=S(=O)(Nc1cccc(CO)c1)c1ccc(-c2ccccc2F)cc1	57 (≈ 159 µM)	–
O=S(=O)(Nc1cc(CO)ccc1O)c1ccc(-c2ccc(Br)cc2)cc1	12 (≈ 27.6 µM)	–
O=S(=O)(Nc1ccc(-c2ccc(Cl)cc2Cl)cc1)c1cccc(CO)c1	40 (≈ 98 µM)	–
O=S(=O)(Nc1cccc(CO)c1O)c1ccc(-c2ccc(Br)cc2)cc1	19 (≈ 43.7 µM)	–
